Screening data: PubChem, several laboratories
HTR2A ag: agonists of mouse serotonin 5-HT2A receptor (HTR2A); AID 624169; actives 0.66% (n = 360,000); activation, % at 7.6 µM; CHO-K1 mHTR2A beta-arrestin complementation, luminescence; percent of 30 µM serotonin response; P35363;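 active means activation above a run cutoff, the mean activation of all tested compounds plus 3 SD, cut at about 14% in these data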
Target sequence (P35363 whole entry, looked up): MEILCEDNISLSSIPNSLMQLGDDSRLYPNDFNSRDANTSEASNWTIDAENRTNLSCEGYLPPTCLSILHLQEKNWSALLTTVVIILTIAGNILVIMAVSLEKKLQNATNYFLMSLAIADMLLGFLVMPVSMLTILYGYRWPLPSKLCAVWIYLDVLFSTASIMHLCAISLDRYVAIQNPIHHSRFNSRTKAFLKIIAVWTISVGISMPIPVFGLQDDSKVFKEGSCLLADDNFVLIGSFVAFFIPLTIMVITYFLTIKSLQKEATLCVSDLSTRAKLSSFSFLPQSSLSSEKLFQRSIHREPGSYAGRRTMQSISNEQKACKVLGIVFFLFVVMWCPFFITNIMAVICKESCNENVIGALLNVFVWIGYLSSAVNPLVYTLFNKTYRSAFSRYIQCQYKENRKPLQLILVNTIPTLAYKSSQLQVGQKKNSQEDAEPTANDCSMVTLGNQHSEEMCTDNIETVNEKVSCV
SR-BI HDL uptake: inhibitors of mouse SR-BI mediated HDL lipid uptake; ldlA[mSR-BI] CHO cells, DiI-HDL uptake fluorescence, 3 h; inhibition, % at 12.5 µM; actives 0.96% (n = 320,000); AID 488896;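 active means mean replicate inhibition of at least 70% and a set share of replicates each scoring 70 or more; inconclusive means meets just one of the two criteria; inactive means fails both criteria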
SR-BI DiI-HDL act: activators of SR-BI mediated HDL lipid uptake. activation, % at 12.5 µM. AID 504775. CHO ldlA[mSR-BI] cells, DiI-HDL uptake fluorescence, 3 h; 100 = double the neutral-control signal. actives 0.096% (n = 320,000);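 active means mean replicate activation of at least 60% and every replicate at or above 60%; inconclusive means mean or all-replicate condition met, but not both; inactive means mean below 60% and not all replicates reaching 60%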
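material = CHO ldlA[mSR-BI] cells | medium = Ham's F12 with 0.5% BSA, HEPES 25 mM, pH 7.4 | reagent = fluorescent DiI-HDL, 10 µg/mL final | compound dosing = single-point compound dose | incubation = 3 h, 37 °C | measured by = bottom-read fluorescence, 550/595 nm | measure = HDL uptake via cellular fluorescence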
beta cell repl: inducers of beta-cell replication in MIN6 cells; actives 0.29% (n = 330,000); MIN6 cells proliferation, ATPlite luminescence, 48 h; cells starved in 0.2% serum; 100% = growth in 10% serum; proliferation, % at 10 µM;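 active means compounds whose signal lies at least 3.5 SD above the mean of all wells on their plate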
Calb FLC: C. albicans growth modulation with fluconazole; C. albicans CaCi-2 + fluconazole, Alamar Blue growth, 48 h; growth inhibition, % (concentration not given with the values); actives 0.57% (n = 300,000); AID 1979;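 active means growth inhibition above about 58% in most replicates, limit read from the data, passing the limit was not always enough; inconclusive means exactly half the replicates above a set limit; inactive means most replicates below a set limit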;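 further: all wells also contain fluconazole at 8 µg/ml as a sub-toxic cotreatment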
Insulin prom up: MIN6 insulin promoter up-regulation. actives 0.3% (n = 190,000). z-score at 5 µM. MIN6 insulin promoter-GFP reporter, high-content imaging; hits give high values;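 active means z-score above 3 at 5 µM with at least 500 cells counted in the well; inconclusive means wells under 500 cells, flagged as cytotoxic or low count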
Numbers stand for hits. The list is not random: actives were taken first. Their share in the collection is about 2.4%.

For Cn1c(=O)n(C)c2cc(NC(=O)COc3ccc(Cl)cc3)ccc21 the results were HTR2A ag inactive, SR-BI HDL uptake inactive, SR-BI DiI-HDL act inactive, beta cell repl inactive, Calb FLC inactive and Insulin prom up 3.
CC1=NN(C(=O)c2ccccc2Cl)C(O)(c2ccccc2)C1 (configuration not stated) was read as HTR2A ag inactive, SR-BI HDL uptake inactive, SR-BI DiI-HDL act inactive, beta cell repl inactive and Calb FLC inactive.
Screening O=C(c1ccco1)N1CCN(c2ncnc3scc(-c4ccccc4)c23)CC1 returned HTR2A ag inactive, SR-BI HDL uptake inactive, SR-BI DiI-HDL act inactive, beta cell repl inactive and Calb FLC inactive.
`CC(=O)Nc1ccc(C(=O)N/C(=C\c2ccccc2)C(=O)Nc2cccc(C(=O)O)c2)cc1` gave HTR2A ag inactive, beta cell repl inactive, Calb FLC inactive and Insulin prom up inactive.
Screening C=CCNC(=S)NNC(=O)c1csc(C)c1CC returned HTR2A ag inactive, SR-BI HDL uptake inactive, SR-BI DiI-HDL act inactive, beta cell repl inactive, Calb FLC inactive and Insulin prom up inactive.
`C=C1C2=C(C(=O)N1OC)[C@@H](O)[C@@](C)(O)[C@@H](CCCCC)O2` gave HTR2A ag inactive.
For O=C1C=C(c2ccc(CO)cc2)C[C@@H](c2ccc(F)cc2)C1 the results were HTR2A ag inactive.
For Cc1ccc(C(C)C)c(OCc2ccc(C(=O)N/N=C/c3ccc(O)c(O)c3)cc2)c1 the results were HTR2A ag inactive, SR-BI HDL uptake 82, SR-BI DiI-HDL act inactive, beta cell repl inactive, Calb FLC inactive and Insulin prom up inactive.
Cc1cc(-c2ccccc2)nc(N/N=C/c2ccccc2)n1 was read as HTR2A ag inactive, SR-BI HDL uptake 72, SR-BI DiI-HDL act inactive, beta cell repl inactive and Calb FLC inactive.
Cc1c(=O)n(OCc2ccccc2)c2ccccc2[n+]1[O-] was read as HTR2A ag inactive, SR-BI HDL uptake inactive, SR-BI DiI-HDL act inactive, beta cell repl inactive, Calb FLC inactive and Insulin prom up inactive.
CCN(CC(=O)Nc1ccccc1C(F)(F)F)CC(=O)c1[nH]c(C)c(C(C)=O)c1C was read as HTR2A ag inactive.
`Cc1nnc(SCCC(C)C)[nH]c1=O` gave HTR2A ag inactive, SR-BI HDL uptake inactive, SR-BI DiI-HDL act 95.8, beta cell repl inactive, Calb FLC inactive and Insulin prom up inactive.
`COc1cc(-c2nn3c(C4CCCCC4)nnc3s2)cc(OC)c1OC` gave HTR2A ag inactive, SR-BI HDL uptake inactive, SR-BI DiI-HDL act inactive, beta cell repl inactive, Calb FLC inactive and Insulin prom up inactive.
`Oc1ccc(Nc2nnc(-c3ccc(O)cc3)c3ccccc23)cc1` gave HTR2A ag inactive, SR-BI HDL uptake inactive, SR-BI DiI-HDL act inactive, beta cell repl inactive, Calb FLC inactive and Insulin prom up inactive.
`COc1ccc(C(=O)N/N=C/c2sc3ccccc3c2O)cc1` gave HTR2A ag inactive, SR-BI HDL uptake 120.0, SR-BI DiI-HDL act inactive, Calb FLC inactive and Insulin prom up inactive.
`Cc1ccc2c(c1)c(/C=C/c1cc[n+](C)cc1)c(C)n2C` gave HTR2A ag inactive, SR-BI HDL uptake inactive, SR-BI DiI-HDL act inactive, beta cell repl inactive and Calb FLC 89.2.
For O=C(Nc1cccc(S(=O)(=O)NCc2ccco2)c1)c1cc(-c2ccc(F)cc2)nc2ccccc12 the results were HTR2A ag inactive, SR-BI HDL uptake 74, SR-BI DiI-HDL act inactive, beta cell repl inactive, Calb FLC inactive and Insulin prom up inactive.
For Oc1ccc(-c2nccs2)cc1 the results were HTR2A ag inactive, SR-BI HDL uptake inactive and SR-BI DiI-HDL act 73.
Screening NS(=O)(=O)c1ccc(NCCCn2ccnc2)c([N+](=O)[O-])c1 returned HTR2A ag inactive, SR-BI HDL uptake inactive, SR-BI DiI-HDL act inactive, beta cell repl inactive and Calb FLC inactive.
O=C(Cc1cccc(NC(=O)C2CCCN(C(=O)C3CC3)C2)c1)Nc1ccc(C(=O)N2CCCCC2)cc1 (configuration not stated) was read as HTR2A ag inactive, SR-BI HDL uptake 75 and SR-BI DiI-HDL act inactive.
O=C(c1cnn2c(C(F)(F)F)cc(-c3ccc(Br)cc3)nc12)N1CCOCC1 was read as HTR2A ag inactive, SR-BI HDL uptake inactive, SR-BI DiI-HDL act inactive, Calb FLC inactive and Insulin prom up inactive.
`Cc1ccc(CN2CCCC2(C)C(=O)NC(C)C)cc1` (configuration not stated) gave HTR2A ag inactive.
COc1ccc(/C=C/C(=O)NC(=S)NCCc2ccc(OC)c(OC)c2)cc1 was read as HTR2A ag inactive, SR-BI HDL uptake 83, SR-BI DiI-HDL act inactive, beta cell repl inactive, Calb FLC inactive and Insulin prom up inactive.
`CCOc1ccccc1NC(=O)c1ccc(S(=O)(=O)N2CCCCC2)cc1` gave HTR2A ag inactive, SR-BI HDL uptake 76.1, SR-BI DiI-HDL act inactive, beta cell repl inactive and Calb FLC inactive.
For CC1(C(=O)NS(=O)(=O)c2ccccc2OC(F)(F)F)CCN1C(=O)c1ccco1 (configuration not stated) the results were HTR2A ag inactive.
O=C(C[n+]1ccc(-c2cc(C(=O)Nc3cccc(C(F)(F)F)c3)c3ccccc3n2)cc1)c1cccc([N+](=O)[O-])c1 was read as HTR2A ag inactive, SR-BI HDL uptake 87, SR-BI DiI-HDL act inactive, beta cell repl inactive, Calb FLC inactive and Insulin prom up inactive.
COC(=O)c1ccc(/C=C/c2c(-c3ccsc3)sc3ccccc23)cc1 was read as HTR2A ag inactive, SR-BI HDL uptake 79, SR-BI DiI-HDL act inactive, beta cell repl inactive and Calb FLC inactive.
For O=C(CN1C(=O)NC2(CCCC2)C1=O)NC(c1ccccc1)c1ccccc1 the results were HTR2A ag inactive, SR-BI HDL uptake inactive, SR-BI DiI-HDL act inactive and beta cell repl inactive.
Screening CC1Cc2ccccc2N1C(=O)Cn1c(=O)oc2cc(S(=O)(=O)N3CCCCC3)ccc21 (configuration not stated) returned HTR2A ag inactive, SR-BI HDL uptake 80, SR-BI DiI-HDL act inactive, beta cell repl inactive, Calb FLC inactive and Insulin prom up inactive.
COc1ccc(S(=O)(=O)N2CCC(C(=O)Oc3ccc(C)cc3)CC2)cc1OC was read as HTR2A ag inactive, SR-BI HDL uptake inactive, SR-BI DiI-HDL act inactive, beta cell repl inactive and Calb FLC inactive.
`CCNC(=O)C1(C)CCN(C(=O)c2ccccc2C(F)(F)F)C1` (configuration not stated) gave HTR2A ag inactive.
